Laboratory results taken from ChEMBL document CHEMBL1155277, “Synthesis of new 4-isopropylthiazole hydrazide analogs and some derived clubbed triazole, oxadiazole ring systems--a novel class of potential antibacterial, antifungal and antitubercular agents” (Eur J Med Chem, 2009).
Values after ≈ are worked out from the molar mass of the structure shown.

Tests used:
Saccharomyces cerevisiae = experiment: Antimicrobial activity against Saccharomyces cerevisiae ATCC 9763 after 24 hrs by broth microdilution method; type: functional; details: ATCC 9763, 24 h
Method in brief: (§1)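 Broth microdilution in tubes. Compounds were dissolved at 10 mg in 1 mL DMSO and diluted in Mueller-Hinton Broth for bacteria or Sabouraud Liquid Medium for yeasts and A. niger. Final concentrations were 1–500 µg/mL (1, 2, 4, 8, 16, 31.25, 62.5, 125, 250, 500), with DMSO at most 1% v/v. Inoculum was 10^5 cfu/mL, incubated at 37 °C for 24 h. MIC was the lowest concentration giving complete growth inhibition. Media and media-plus-DMSO served as growth controls.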

Enterococcus faecalis = experiment: Antimicrobial activity against Streptococcus faecalis ATCC 14506 after 24 hrs by broth microdilution method; type: functional; details: ATCC 14506, 24 h; method in brief: as §1
Candida tropicalis = experiment: Antimicrobial activity against Candida tropicalis ATCC 1369 after 24 hrs by broth microdilution method; type: functional; details: ATCC 1369, 24 h; method in brief: as §1
Pseudomonas aeruginosa = experiment: Antimicrobial activity against Pseudomonas aeruginosa ATCC 10145 after 24 hrs by broth microdilution method; type: functional; details: ATCC 10145, 24 h; method in brief: as §1
Escherichia coli = experiment: Antimicrobial activity against Escherichia […] after 24 hrs by broth microdilution method; type: functional; method in brief: as §1
[1] = system: Mycobacterium tuberculosis; experiment: Antitubercular activity against Mycobacterium tuberculosis H37Rv after 21 days by broth dilution assay; type: functional; details: 504 h
Method in brief: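 H37Rv frozen stock in Middlebrook 7H9 broth with 10% albumin-dextrose-catalase and 0.2% glycerol, thawed and diluted to 10⁵ cfu mL⁻¹. Compounds dissolved in DMSO, diluted in broth (final DMSO 1.3%). U-tubes inoculated, incubated 37 °C for 21 days. Growth scored visually against drug-free and inoculum-free controls and isoniazid. MIC = lowest concentration inhibiting […] of starting population.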

Staphylococcus aureus = experiment: Antimicrobial activity against Staphylococcus aureus ATCC 11632 after 24 hrs by broth microdilution method; type: functional; details: ATCC 11632, 24 h; method in brief: as §1
Bacillus subtilis = experiment: Antimicrobial activity against Bacillus subtilis ATCC 60511 after 24 hrs by broth microdilution method; type: functional; details: ATCC 60511, 24 h; method in brief: as §1
Klebsiella pneumoniae = experiment: Antimicrobial activity against Klebsiella pneumoniae ATCC 10031 after 24 hrs by broth microdilution method; type: functional; details: ATCC 10031, 24 h; method in brief: as §1
Aspergillus niger = experiment: Antimicrobial activity against Aspergillus niger ATCC 6275 after 24 hrs by broth microdilution method; type: functional; details: ATCC 6275, 24 h; method in brief: as §1
A549 = experiment: Cytotoxicity against human A549 cell at 250 uM by MTT assay relative to control; type: cell-based; details: a549, 250 µM
Method in brief: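 A549 lung adenocarcinoma cells were grown with 10% and 0.2% FBS. Compounds were held as 10 mM DMSO stocks and diluted in culture medium; cells were treated at 250 µM. Viability was read by MTT reduction against untreated cells and a DMSO vehicle control. The work was done as two experiments, each with triplicate readings.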

| SMILES | MIC (Saccharomyces cerevisiae) | MIC (Enterococcus faecalis) | MIC (Candida tropicalis) | MIC (Pseudomonas aeruginosa) | MIC (Escherichia coli) | MIC [1] | MIC (Staphylococcus aureus) | MIC (Bacillus subtilis) | MIC (Klebsiella pneumoniae) | MIC (Aspergillus niger) | Activity (A549) |
| --- | --- | --- | --- | --- | --- | --- | --- | --- | --- | --- | --- |
| CC(C)=NNC(=O)c1nc(C(C)C)cs1 | 500 µg/mL (≈ 2220 µM) | 125 µg/mL (≈ 555 µM) | 125 µg/mL (≈ 555 µM) | 125 µg/mL (≈ 555 µM) | 125 µg/mL (≈ 555 µM) | 125 µg/mL (≈ 555 µM) | 250 µg/mL (≈ 1110 µM) | 125 µg/mL (≈ 555 µM) | 125 µg/mL (≈ 555 µM) | 500 µg/mL (≈ 2220 µM) |  |
| C/C(=N/NC(=O)c1nc(C(C)C)cs1)c1ccc(Cl)cc1 | 125 µg/mL (≈ 388 µM) | 125 µg/mL (≈ 388 µM) | 125 µg/mL (≈ 388 µM) | 125 µg/mL (≈ 388 µM) | 125 µg/mL (≈ 388 µM) | 62.5 µg/mL (≈ 194 µM) | 125 µg/mL (≈ 388 µM) | 31.2 µg/mL (≈ 97.1 µM) | 125 µg/mL (≈ 388 µM) | 125 µg/mL (≈ 388 µM) |  |
| CCn1cc(C(=O)O)c(=O)c2cc(F)c(N3CCNCC3)cc21 [NORFLOXACIN] |  | ≤ 5 µg/mL |  | ≤ 5 µg/mL | ≤ 1 µg/mL |  | ≤ 5 µg/mL | ≤ 1 µg/mL | ≤ 1 µg/mL |  |  |
| CC(C)c1csc(-c2nnc(S)n2N)n1 | 16 µg/mL (≈ 66.3 µM) | 31.2 µg/mL (≈ 129 µM) | 8 µg/mL (≈ 33.1 µM) | 16 µg/mL (≈ 66.3 µM) | 31.2 µg/mL (≈ 129 µM) | 8 µg/mL (≈ 33.1 µM) | 125 µg/mL (≈ 518 µM) | 8 µg/mL (≈ 33.1 µM) | 31.2 µg/mL (≈ 129 µM) | 8 µg/mL (≈ 33.1 µM) | 50% |
| CC(C)c1csc(C(=O)N/N=C/c2ccc(N(C)C)cc2)n1 | 250 µg/mL (≈ 790 µM) | 125 µg/mL (≈ 395 µM) | 125 µg/mL (≈ 395 µM) | 31.2 µg/mL (≈ 98.8 µM) | 31.2 µg/mL (≈ 98.8 µM) | 125 µg/mL (≈ 395 µM) | 250 µg/mL (≈ 790 µM) | 125 µg/mL (≈ 395 µM) | 125 µg/mL (≈ 395 µM) | 62.5 µg/mL (≈ 198 µM) |  |
| C/C(=N/NC(=O)c1nc(C(C)C)cs1)c1ccccc1 | 500 µg/mL (≈ 1740 µM) | 250 µg/mL (≈ 870 µM) | 500 µg/mL (≈ 1740 µM) | 250 µg/mL (≈ 870 µM) | 125 µg/mL (≈ 435 µM) | 125 µg/mL (≈ 435 µM) | 250 µg/mL (≈ 870 µM) | 250 µg/mL (≈ 870 µM) | 125 µg/mL (≈ 435 µM) | 250 µg/mL (≈ 870 µM) |  |
| CC(=O)N1N=C(c2nc(C(C)C)cs2)OC1c1ccc([N+](=O)[O-])cc1 (stereo not drawn) | 500 µg/mL (≈ 1390 µM) | 125 µg/mL (≈ 347 µM) | 125 µg/mL (≈ 347 µM) | 125 µg/mL (≈ 347 µM) | 250 µg/mL (≈ 694 µM) | 62.5 µg/mL (≈ 173 µM) | 125 µg/mL (≈ 347 µM) | 250 µg/mL (≈ 694 µM) | 125 µg/mL (≈ 347 µM) | 31.2 µg/mL (≈ 86.7 µM) |  |
| O=C(O)c1cn(C2CC2)c2cc(N3CCNCC3)c(F)cc2c1=O [CIPROFLOXACIN] |  | ≤ 5 µg/mL |  | ≤ 5 µg/mL | ≤ 1 µg/mL |  | ≤ 5 µg/mL | ≤ 1 µg/mL | ≤ 1 µg/mL |  |  |
| CC(C)c1csc(-c2nnc(S)o2)n1 | 31.2 µg/mL (≈ 137 µM) | 31.2 µg/mL (≈ 137 µM) | 16 µg/mL (≈ 70.4 µM) | 31.2 µg/mL (≈ 137 µM) | 31.2 µg/mL (≈ 137 µM) | 8 µg/mL (≈ 35.2 µM) | 125 µg/mL (≈ 550 µM) | 16 µg/mL (≈ 70.4 µM) | 16 µg/mL (≈ 70.4 µM) | 31.2 µg/mL (≈ 137 µM) |  |
| CC(=O)N1N=C(c2nc(C(C)C)cs2)OC1c1ccc(N(C)C)cc1 (stereo not drawn) | 31.2 µg/mL (≈ 87.2 µM) | 125 µg/mL (≈ 349 µM) | 31.2 µg/mL (≈ 87.2 µM) | 16 µg/mL (≈ 44.6 µM) | 16 µg/mL (≈ 44.6 µM) | 62.5 µg/mL (≈ 174 µM) | 125 µg/mL (≈ 349 µM) | 31.2 µg/mL (≈ 87.2 µM) | 31.2 µg/mL (≈ 87.2 µM) | 31.2 µg/mL (≈ 87.2 µM) |  |
| CC(C)c1csc(C(=O)N/N=C/c2ccc([N+](=O)[O-])cc2)n1 | 125 µg/mL (≈ 393 µM) | 250 µg/mL (≈ 785 µM) | 62.5 µg/mL (≈ 196 µM) | 125 µg/mL (≈ 393 µM) | 31.2 µg/mL (≈ 98.2 µM) | 125 µg/mL (≈ 393 µM) | 125 µg/mL (≈ 393 µM) | 125 µg/mL (≈ 393 µM) | 125 µg/mL (≈ 393 µM) | 31.2 µg/mL (≈ 98.2 µM) |  |
| CC(=O)N1N=C(c2nc(C(C)C)cs2)OC1c1ccccc1 (stereo not drawn) | 31.2 µg/mL (≈ 99.1 µM) | 62.5 µg/mL (≈ 198 µM) | 16 µg/mL (≈ 50.7 µM) | 16 µg/mL (≈ 50.7 µM) | 62.5 µg/mL (≈ 198 µM) | 31.2 µg/mL (≈ 99.1 µM) | 125 µg/mL (≈ 396 µM) | 31.2 µg/mL (≈ 99.1 µM) | 62.5 µg/mL (≈ 198 µM) | 16 µg/mL (≈ 50.7 µM) |  |
| COc1cc(/C=N/NC(=O)c2nc(C(C)C)cs2)cc(OC)c1OC | 125 µg/mL (≈ 344 µM) | 250 µg/mL (≈ 688 µM) | 62.5 µg/mL (≈ 172 µM) | 31.2 µg/mL (≈ 86 µM) | 125 µg/mL (≈ 344 µM) | 125 µg/mL (≈ 344 µM) | 500 µg/mL (≈ 1380 µM) | 125 µg/mL (≈ 344 µM) | 125 µg/mL (≈ 344 µM) | 31.2 µg/mL (≈ 86 µM) |  |
